Source: ChEMBL document CHEMBL3588770, “Novel spirohydantoin derivative as a potent multireceptor-active antipsychotic and antidepressant agent” (Bioorg Med Chem, 2015)

Key:
[1] = molecular target: T1, 5-hydroxytryptamine receptor 1A (Rattus norvegicus, UniProt P19327); experiment: Displacement of [3H]-8-OH-DPAT from 5-HT1A receptor in rat hippocampal membrane by liquid scintillation analysis; assay type: cell membranes, Hippocampus
T1 sequence (P19327 whole entry): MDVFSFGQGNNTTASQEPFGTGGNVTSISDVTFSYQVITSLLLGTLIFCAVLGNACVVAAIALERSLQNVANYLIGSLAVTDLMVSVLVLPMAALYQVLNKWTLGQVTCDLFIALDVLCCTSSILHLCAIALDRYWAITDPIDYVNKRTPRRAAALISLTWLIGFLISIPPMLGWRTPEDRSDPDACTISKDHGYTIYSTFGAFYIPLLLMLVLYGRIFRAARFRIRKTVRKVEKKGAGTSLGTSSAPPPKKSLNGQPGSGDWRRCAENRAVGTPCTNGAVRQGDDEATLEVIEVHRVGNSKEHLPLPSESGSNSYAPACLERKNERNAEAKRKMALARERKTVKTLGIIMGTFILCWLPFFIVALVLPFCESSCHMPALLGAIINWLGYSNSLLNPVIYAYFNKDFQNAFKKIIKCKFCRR
Procedure, shortened: (§1)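 Native rat membranes were used: hippocampus with [3H]-8-OH-DPAT (170 Ci/mmol) and 5-HT for non-specific binding; cortex with [3H]-ketanserin (88.0 Ci/mmol) and methysergide; hypothalamus with [3H]-5-CT (34.5 Ci/mmol) and 5-HT. Compounds were tested in triplicate at 7–8 concentrations (10⁻¹¹–10⁻⁴ M). Read-out was liquid scintillation counting. Ki came from nonlinear regression with Cheng-Prusoff, as the mean of at least two experiments.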

[2] = molecular target: 5-hydroxytryptamine receptor 2A (Rattus norvegicus, UniProt P14842); experiment: Displacement of [3H]ketanserin from 5-HT2A receptor in rat cortical membrane by liquid scintillation analysis; assay type: cell membranes; procedure, shortened: as §1
5-hydroxytryptamine receptor 2A, sequence (P14842 whole entry): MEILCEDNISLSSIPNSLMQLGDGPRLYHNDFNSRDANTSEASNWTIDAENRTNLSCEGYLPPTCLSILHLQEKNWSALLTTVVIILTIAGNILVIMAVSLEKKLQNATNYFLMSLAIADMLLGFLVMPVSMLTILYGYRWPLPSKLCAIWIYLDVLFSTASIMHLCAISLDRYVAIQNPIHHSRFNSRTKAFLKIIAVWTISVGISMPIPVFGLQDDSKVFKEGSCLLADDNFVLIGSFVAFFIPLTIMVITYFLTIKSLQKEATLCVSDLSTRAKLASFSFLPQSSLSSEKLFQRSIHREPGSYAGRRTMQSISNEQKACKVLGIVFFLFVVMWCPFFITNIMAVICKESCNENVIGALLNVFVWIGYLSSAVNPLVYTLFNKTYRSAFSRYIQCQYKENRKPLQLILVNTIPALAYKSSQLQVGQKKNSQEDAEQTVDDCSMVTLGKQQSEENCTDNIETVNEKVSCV

[3] = molecular target: 5-hydroxytryptamine receptor 7 (Rattus norvegicus, UniProt P32305); experiment: Displacement of [3H]-5-CT from 5-HT7 receptor in rat hypothalamic membrane by liquid scintillation analysis; assay type: cell membranes; procedure, shortened: as §1
5-hydroxytryptamine receptor 7, sequence (P32305 whole entry): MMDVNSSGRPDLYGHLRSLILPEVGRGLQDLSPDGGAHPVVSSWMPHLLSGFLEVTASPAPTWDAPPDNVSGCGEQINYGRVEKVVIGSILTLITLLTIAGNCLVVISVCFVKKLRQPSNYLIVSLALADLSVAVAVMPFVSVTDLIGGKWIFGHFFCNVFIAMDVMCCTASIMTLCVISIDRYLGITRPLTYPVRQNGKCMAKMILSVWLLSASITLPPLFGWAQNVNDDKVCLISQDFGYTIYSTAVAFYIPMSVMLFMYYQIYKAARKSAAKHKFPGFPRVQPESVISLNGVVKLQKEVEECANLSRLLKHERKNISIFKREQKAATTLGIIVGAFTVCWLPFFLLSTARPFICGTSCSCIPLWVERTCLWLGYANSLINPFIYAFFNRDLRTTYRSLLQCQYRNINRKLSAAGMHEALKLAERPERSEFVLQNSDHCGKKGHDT

[4] = molecular target: D(1A) dopamine receptor (Homo sapiens) (UniProt P21728); experiment: Displacement of [3H]SCH23390 from human D1 receptor expressed in CHO cells at 1 uM by scintillation counting analysis; assay type: cell-based
D(1A) dopamine receptor (Homo sapiens), sequence (P21728 whole entry): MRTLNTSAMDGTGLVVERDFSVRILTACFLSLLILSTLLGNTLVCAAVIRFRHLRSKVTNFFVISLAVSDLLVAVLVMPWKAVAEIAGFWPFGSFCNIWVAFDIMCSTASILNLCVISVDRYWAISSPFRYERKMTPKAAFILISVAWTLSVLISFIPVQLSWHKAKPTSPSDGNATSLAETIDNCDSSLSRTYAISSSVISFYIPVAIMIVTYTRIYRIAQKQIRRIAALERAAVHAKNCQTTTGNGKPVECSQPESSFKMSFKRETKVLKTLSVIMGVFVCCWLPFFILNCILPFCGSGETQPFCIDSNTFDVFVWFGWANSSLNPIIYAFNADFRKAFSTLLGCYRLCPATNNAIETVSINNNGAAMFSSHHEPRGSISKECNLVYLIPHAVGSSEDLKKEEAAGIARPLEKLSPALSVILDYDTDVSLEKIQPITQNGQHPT
Procedure, shortened: (§2)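 Extended binding screen run by a contract lab. Receptors were cloned human: 5-HT1A, 5-HT2A, 5-HT2C and H1 in HEK-293 cells; D1, α1, α2C and M3 in CHO cells; 5-HT6/7 and D2/3/4 in CHO cells. Radioligand displacement was done at a single 1.0E-06 concentration in duplicate. Results are mean % inhibition of control specific binding.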

[5] = molecular target: D(2) dopamine receptor (Homo sapiens) (UniProt P14416); experiment: Displacement of [3H]methylspiperione from human D2 receptor expressed in CHO cells at 1 uM by scintillation counting analysis; assay type: cell-based; procedure, shortened: as §2
D(2) dopamine receptor (Homo sapiens), sequence (P14416 whole entry): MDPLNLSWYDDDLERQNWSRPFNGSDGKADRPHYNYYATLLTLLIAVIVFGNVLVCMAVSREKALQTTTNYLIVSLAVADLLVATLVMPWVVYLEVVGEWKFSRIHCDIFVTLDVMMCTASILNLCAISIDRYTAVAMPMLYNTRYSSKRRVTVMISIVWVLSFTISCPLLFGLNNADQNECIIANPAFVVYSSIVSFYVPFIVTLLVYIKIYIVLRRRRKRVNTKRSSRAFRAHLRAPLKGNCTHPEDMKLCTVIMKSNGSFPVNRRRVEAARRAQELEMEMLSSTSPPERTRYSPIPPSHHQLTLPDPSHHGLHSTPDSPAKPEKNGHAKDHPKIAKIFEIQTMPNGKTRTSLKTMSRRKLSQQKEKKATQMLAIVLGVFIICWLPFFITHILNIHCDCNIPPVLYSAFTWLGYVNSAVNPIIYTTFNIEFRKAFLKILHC

[6] = molecular target: D(3) dopamine receptor (Homo sapiens) (UniProt P35462); experiment: Displacement of [3H]methylspiperione from human D3 receptor expressed in CHO cells at 1 uM by scintillation counting analysis; assay type: cell-based; procedure, shortened: as §2
D(3) dopamine receptor (Homo sapiens), sequence (P35462 whole entry): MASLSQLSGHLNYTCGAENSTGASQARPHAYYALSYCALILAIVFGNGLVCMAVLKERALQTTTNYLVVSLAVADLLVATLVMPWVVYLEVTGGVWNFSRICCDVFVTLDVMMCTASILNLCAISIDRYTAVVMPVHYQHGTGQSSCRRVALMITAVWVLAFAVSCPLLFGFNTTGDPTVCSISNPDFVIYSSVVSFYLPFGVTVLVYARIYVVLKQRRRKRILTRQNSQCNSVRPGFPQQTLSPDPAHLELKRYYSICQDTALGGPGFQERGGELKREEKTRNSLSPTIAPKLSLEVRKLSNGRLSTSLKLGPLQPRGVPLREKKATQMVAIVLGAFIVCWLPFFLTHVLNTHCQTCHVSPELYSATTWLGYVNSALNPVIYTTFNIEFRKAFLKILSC

[7] = molecular target: T2, D(4) dopamine receptor (Homo sapiens) (UniProt P21917); experiment: Displacement of [3H]methylspiperione from human D4 receptor expressed in CHO cells at 1 uM by scintillation counting analysis; assay type: cell-based; procedure, shortened: as §2
T2 sequence (whole entry): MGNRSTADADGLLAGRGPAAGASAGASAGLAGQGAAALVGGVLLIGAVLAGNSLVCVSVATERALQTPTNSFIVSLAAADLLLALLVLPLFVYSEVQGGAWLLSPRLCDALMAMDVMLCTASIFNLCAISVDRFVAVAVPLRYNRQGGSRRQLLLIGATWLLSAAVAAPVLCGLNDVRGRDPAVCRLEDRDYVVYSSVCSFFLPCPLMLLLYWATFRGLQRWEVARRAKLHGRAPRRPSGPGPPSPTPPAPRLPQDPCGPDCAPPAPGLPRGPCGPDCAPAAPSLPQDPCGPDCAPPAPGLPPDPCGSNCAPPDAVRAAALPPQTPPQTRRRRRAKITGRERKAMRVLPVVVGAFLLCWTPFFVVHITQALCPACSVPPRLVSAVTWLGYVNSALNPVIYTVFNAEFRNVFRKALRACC

[8] = molecular target: T3, 5-hydroxytryptamine receptor 1A (Homo sapiens) (UniProt P08908); experiment: Displacement of [3H]-8-OH-DPAT from human cloned 5HT1A receptor expressed in HEK293 cells at 1 uM by scintillation counting analysis; assay type: cell-based; procedure, shortened: as §2
T3 sequence (whole entry): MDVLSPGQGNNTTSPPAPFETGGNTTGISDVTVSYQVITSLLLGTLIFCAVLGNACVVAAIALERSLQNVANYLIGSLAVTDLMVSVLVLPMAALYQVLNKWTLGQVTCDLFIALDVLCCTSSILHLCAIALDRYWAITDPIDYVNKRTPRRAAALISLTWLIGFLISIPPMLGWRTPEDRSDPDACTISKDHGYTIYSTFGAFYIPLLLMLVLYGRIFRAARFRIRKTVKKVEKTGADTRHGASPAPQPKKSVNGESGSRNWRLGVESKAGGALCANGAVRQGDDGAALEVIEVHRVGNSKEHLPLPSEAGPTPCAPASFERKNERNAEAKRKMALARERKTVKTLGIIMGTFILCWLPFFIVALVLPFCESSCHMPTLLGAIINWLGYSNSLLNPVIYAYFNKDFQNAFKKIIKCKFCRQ

[9] = molecular target: 5-hydroxytryptamine receptor 2A (Homo sapiens) (UniProt P28223); experiment: Displacement of [3H]ketanserin from human cloned 5HT2A receptor expressed in HEK293 cells at 1uM by scintillation counting analysis; assay type: cell-based; procedure, shortened: as §2
5-hydroxytryptamine receptor 2A (Homo sapiens), sequence (P28223 whole entry): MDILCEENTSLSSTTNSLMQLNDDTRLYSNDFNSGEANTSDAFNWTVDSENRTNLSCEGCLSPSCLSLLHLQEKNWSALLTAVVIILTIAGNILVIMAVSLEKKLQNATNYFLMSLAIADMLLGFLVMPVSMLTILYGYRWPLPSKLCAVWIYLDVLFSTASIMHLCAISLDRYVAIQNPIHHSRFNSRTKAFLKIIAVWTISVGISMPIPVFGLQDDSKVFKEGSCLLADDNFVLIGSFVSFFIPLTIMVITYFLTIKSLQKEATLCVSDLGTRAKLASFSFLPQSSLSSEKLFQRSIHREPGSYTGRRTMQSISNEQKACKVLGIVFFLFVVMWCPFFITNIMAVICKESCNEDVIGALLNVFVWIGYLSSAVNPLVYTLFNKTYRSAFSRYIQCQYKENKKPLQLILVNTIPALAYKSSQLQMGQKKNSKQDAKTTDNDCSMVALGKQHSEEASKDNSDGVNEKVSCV

[10] = molecular target: 5-hydroxytryptamine receptor 6 (Homo sapiens) (UniProt P50406); experiment: Displacement of [3H]LSD from human 5HT6 receptor expressed in CHO cells at 1 uM by scintillation counting analysis; assay type: cell-based; procedure, shortened: as §2
5-hydroxytryptamine receptor 6 (Homo sapiens), sequence (P50406 whole entry): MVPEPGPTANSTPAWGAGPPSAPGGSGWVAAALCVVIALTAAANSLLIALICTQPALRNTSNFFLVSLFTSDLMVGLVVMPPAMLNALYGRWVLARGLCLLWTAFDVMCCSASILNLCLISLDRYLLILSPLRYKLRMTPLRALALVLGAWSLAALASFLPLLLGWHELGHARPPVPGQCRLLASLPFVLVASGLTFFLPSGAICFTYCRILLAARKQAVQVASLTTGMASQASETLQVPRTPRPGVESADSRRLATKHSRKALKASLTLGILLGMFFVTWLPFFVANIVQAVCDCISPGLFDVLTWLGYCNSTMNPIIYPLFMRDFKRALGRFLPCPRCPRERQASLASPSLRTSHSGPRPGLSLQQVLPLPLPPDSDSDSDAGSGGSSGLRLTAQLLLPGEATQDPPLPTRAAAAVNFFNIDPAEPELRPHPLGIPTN

[11] = molecular target: 5-hydroxytryptamine receptor 7 (Homo sapiens) (UniProt P34969); experiment: Displacement of [3H]LSD from human 5HT7 receptor expressed in CHO cells at 1 uM by scintillation counting analysis; assay type: cell-based; procedure, shortened: as §2
5-hydroxytryptamine receptor 7 (Homo sapiens), sequence (P34969 whole entry): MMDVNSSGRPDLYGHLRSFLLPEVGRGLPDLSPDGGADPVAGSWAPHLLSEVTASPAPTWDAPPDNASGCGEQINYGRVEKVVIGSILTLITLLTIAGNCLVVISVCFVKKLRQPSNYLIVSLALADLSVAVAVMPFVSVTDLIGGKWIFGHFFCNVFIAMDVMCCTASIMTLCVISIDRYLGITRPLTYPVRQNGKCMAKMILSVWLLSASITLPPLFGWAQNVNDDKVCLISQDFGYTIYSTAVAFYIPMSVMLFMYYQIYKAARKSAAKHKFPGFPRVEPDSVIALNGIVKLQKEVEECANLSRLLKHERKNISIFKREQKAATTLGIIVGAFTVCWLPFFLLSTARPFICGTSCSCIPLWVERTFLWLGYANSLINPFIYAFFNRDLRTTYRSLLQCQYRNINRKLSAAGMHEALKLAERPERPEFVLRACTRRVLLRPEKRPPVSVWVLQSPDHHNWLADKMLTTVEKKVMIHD

[12] = molecular target: Adrenergic receptor alpha-1 (Homo sapiens) (UniProt P35348+P25100+P35368); experiment: Displacement of [3H]prazosin from human alpha1-adrenergic receptor expressed in CHO cells at 1 uM by scintillation counting analysis; assay type: cell-based; procedure, shortened: as §2
[13] = molecular target: Muscarinic acetylcholine receptor M3 (Homo sapiens) (UniProt P20309); experiment: Displacement of [3H]-4-DAMP from human muscarinic M3 receptor expressed in CHO cells at 1 uM by scintillation counting analysis; assay type: cell-based; procedure, shortened: as §2
Muscarinic acetylcholine receptor M3 (Homo sapiens), sequence (P20309 whole entry, looked up): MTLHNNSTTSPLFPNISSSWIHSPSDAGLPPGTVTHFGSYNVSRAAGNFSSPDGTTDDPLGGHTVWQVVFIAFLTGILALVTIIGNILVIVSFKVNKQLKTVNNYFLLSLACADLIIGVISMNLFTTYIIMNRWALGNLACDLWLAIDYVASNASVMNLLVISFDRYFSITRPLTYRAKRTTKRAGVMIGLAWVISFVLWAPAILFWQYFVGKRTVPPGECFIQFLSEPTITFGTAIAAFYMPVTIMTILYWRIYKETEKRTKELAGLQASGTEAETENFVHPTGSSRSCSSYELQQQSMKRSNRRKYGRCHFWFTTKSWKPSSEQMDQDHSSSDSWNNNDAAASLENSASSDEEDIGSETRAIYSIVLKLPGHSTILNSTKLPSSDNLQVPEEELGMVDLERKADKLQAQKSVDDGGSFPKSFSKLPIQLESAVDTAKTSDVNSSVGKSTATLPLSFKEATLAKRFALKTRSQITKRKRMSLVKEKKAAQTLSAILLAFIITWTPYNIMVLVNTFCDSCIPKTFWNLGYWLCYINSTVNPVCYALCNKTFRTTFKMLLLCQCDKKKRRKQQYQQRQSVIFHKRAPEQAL

[14] = molecular target: Histamine H1 receptor (Homo sapiens) (UniProt P35367); experiment: Displacement of [3H]-pyrilamine from human cloned H1 receptor expressed in HEK293 cells at 1 uM by scintillation counting analysis; assay type: cell-based; procedure, shortened: as §2
Histamine H1 receptor (Homo sapiens), sequence (P35367 whole entry): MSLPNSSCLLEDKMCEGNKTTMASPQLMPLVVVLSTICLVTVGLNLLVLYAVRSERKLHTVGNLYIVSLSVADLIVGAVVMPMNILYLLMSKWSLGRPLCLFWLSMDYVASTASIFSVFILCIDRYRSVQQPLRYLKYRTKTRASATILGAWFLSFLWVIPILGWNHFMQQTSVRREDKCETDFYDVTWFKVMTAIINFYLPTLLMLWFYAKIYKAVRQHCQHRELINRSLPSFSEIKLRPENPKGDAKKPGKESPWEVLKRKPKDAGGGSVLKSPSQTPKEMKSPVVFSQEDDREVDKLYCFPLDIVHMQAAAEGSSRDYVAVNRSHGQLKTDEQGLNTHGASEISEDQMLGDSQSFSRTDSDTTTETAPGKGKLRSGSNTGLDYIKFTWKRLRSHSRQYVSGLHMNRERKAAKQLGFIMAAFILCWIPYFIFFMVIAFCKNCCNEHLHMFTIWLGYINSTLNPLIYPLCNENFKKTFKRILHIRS

Row | Ki [1] [nM] | Ki [2] [nM] | Ki [3] [nM] | inhibition [4] [%] | inhibition [5] [%] | inhibition [6] [%] | inhibition [7] [%] | inhibition [8] [%] | inhibition [9] [%] | inhibition [10] [%] | inhibition [11] [%] | inhibition [12] [%] | inhibition [13] [%] | inhibition [14] [%] | Structure (SMILES)
1 | 12 | 21 | 27 | 91 | 75 | 97 | 90 | 103 | 98 | 23 | 99 | 96 | 5 | 101 | O=C1NC2(CCc3ccccc32)C(=O)N1CCCCN1CCN(c2cccc(Cl)c2)CC1 (stereo unspecified)
2 | 15 | 27 | 37 | 95 | 77 | 93 | 93 | 99 | 95 | 37 | 100 | 94 | 3 | 102 | O=C1NC2(CCCc3ccccc32)C(=O)N1CCCCN1CCN(c2cccc(Cl)c2)CC1 (stereo unspecified)
3 | 2.6 | 98 | 71 | 68 | 96 | 96 | 95 | 103 | 100 | 3 | 98 | 98 | 5 | 94 | COc1ccccc1N1CCN(CCCCN2C(=O)NC3(CCc4ccccc43)C2=O)CC1 (stereo unspecified)
4 | 2.2 | 59 | 47 | 87 | 97 | 94 | 98 | 98 | 69 | 29 | 99 | 99 | -6 | 99 | COc1ccccc1N1CCN(CCCCN2C(=O)NC3(CCCc4ccccc43)C2=O)CC1 (stereo unspecified)
